Bioassay records from PubChem BioAssay.
E-sel inducer: E-selectin induction in HUVECs, primary screen, imaging, HUVEC, immunofluorescence imaging, single point; 260,000 tested, 0.37% active; activation, % at 7.58 µM; P16581; normalized: neutral wells 0, TNF-alpha wells 100;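 active means mean E-selectin-positive cell signal at least 10% of the positive control, reached in at least 60% of replicates, without over 20% cell loss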
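Material: HUVEC primary endothelial cells; Amount: 3,000 cells per well; Dosing: single concentration; Medium: EGM-2 growth medium on 0.1% gelatin-coated wells; Read-out basis: percent E-selectin-positive cells; Signal: immunofluorescence imaging; Control set: TNF-alpha, DMSO.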
ERAP1 inh: human ERAP1 aminopeptidase inhibitors, primary screen, biochemical, single point, plate reader; 340,000 tested, 0.15% active; inhibition, % at 10.7 µM; Endoplasmic reticulum aminopeptidase 1 (Homo sapiens), Q9NZ08; AID 652197, 2013; recombinant ERAP1, Leu-AMC fluorescence, 60 min;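 active means mean replicate inhibition of at least 30%, or all replicates individually reaching that 30% level; inactive means mean below 30% and not every replicate reaching it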;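 further: 0% = neutral control wells and 100% = L-leucinethiol positive control wells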
Target sequence (Q9NZ08 whole entry, looked up): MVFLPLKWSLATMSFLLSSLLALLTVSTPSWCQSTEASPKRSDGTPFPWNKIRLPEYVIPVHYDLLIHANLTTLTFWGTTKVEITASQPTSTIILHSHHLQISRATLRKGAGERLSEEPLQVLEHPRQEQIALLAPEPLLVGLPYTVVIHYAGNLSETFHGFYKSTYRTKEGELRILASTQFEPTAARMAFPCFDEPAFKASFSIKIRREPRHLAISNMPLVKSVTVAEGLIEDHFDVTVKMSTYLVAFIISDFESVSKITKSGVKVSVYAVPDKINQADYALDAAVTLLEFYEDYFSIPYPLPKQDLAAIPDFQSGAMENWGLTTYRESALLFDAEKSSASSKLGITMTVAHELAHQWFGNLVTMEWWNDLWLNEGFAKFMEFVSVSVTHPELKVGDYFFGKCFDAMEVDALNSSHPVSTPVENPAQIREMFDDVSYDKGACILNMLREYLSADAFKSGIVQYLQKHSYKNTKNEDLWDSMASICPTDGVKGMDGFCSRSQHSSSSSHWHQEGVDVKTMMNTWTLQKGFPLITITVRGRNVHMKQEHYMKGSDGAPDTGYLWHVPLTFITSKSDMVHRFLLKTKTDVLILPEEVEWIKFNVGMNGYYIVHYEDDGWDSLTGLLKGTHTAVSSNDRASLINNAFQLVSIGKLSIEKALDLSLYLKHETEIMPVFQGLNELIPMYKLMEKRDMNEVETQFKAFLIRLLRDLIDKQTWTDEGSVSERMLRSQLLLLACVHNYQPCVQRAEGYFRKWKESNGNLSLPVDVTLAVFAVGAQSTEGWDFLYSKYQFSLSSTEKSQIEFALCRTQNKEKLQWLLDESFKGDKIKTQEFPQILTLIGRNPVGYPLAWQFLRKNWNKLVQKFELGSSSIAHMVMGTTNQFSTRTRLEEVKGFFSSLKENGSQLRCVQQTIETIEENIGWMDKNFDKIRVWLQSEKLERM
DENV2 CPE rescue: inhibitors of DENV2 cytopathic effect, primary screen, cell-based, plate reader, single concentration | 350,000 tested, 1.7% active | DENV2-infected cells, cytopathic effect rescue | CPE inhibition, % at 9.99 µM; in the data active means CPE inhibition above about 20%, passing the limit was not always enough; tested in BHK-21 cells;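 further: 0% = median of neutral control wells and 100% = median of positive control wells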
CFTR F508del cor: F508del CFTR correction, initial screen, CFBE line, single point; CFBE cells, YFP halide quenching; stimulated with forskolin plus potentiator P3; % fluorescence drop versus neutral controls; activity (quench increase), % at 7.58 µM; 350,000 tested, 0.36% active; AID 720511, 2013;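 active means mean added fluorescence quench of at least 8% versus neutral control, with both replicates also reaching 8%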;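 further: cells transiently co-express mutant CFTR-F508del with the halide-sensitive YFP; corrector assay measuring rescue of mutant channel to the surface after 24 h compound exposure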
FGF22 binding: binders of human FGF22 protein, primary screen, FGF22 synaptogenesis inhibitor project, biophysical, thermal shift, single point; Fibroblast growth factor 22 (Homo sapiens), Q9HCT0; 340,000 tested, 1.5% active; recombinant FGF22 thermal shift, SYPRO orange fluorescence; percent of sucrose octasulfate shift, DMSO zero; activity (Tm shift, normalised), % at 9.99 µM;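 active means mean Tm shift, scaled 0 neutral to 100 positive control, at about 1.3% or above, every replicate too, limit read from the data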
* = called active by the depositor; · = no result given. Hits are enriched below; roughly 3.7% of the tested compounds scored in any of these assays.

SMILES | E-sel inducer | ERAP1 inh | DENV2 CPE rescue | CFTR F508del cor | FGF22 binding
COc1cccc(N2CCN(CC(=O)NC(C)c3ccccc3)CC2)c1 (configuration not stated) | · | -2.0 | 9.0 | -3.9 | 0.0
C[C@H](CO)N1C[C@H](C)[C@@H](CN(C)S(=O)(=O)c2ccc(Cl)cc2)Oc2ccc(NC(=O)Nc3ccccc3)cc2CC1=O | -0.4 | -1.2 | -11.7 | -4.9 | -0.2
CCOc1ccccc1CNC(CC)CO (configuration not stated) | 4.2 | -2.8 | 5.6 | -1.6 | 43.5*
CN(Cc1ccccc1)C(=O)CN1C(=O)NC2(CCCc3sccc32)C1=O (configuration not stated) | 0.3 | 1.0 | · | 1.8 | 43.5*
COC(=O)[C@]1(C)N[C@H](CN(C)C(=O)Nc2ccccc2)[C@@H]2C(=O)N(Cc3ccccc3)C(=O)[C@@H]21 | 3.1 | -3.4 | -3.9 | -0.1 | 41.5
CCc1ccc(C(=O)COC(=O)C(CCSC)NC(=O)C23CC4CC(CC(C4)C2)C3)cc1 (configuration not stated) | · | 12.5 | 2.4 | 2.7 | 0.0
C[C@@H]1CN([C@@H](C)CO)C(=O)c2cc(-c3cccc(F)c3)cnc2O[C@@H]1CN(C)C(=O)Nc1cc(F)ccc1F | 0.3 | -0.8 | 26.1* | -2.0 | 0.0
COc1ccc2c3c(n(C)c2c1)[C@H](CO)NCC31CN(C(=O)c2ccc(F)cc2)C1 | -0.4 | · | 69.2* | 2.9 | -0.1
Cc1[nH]c2ccccc2c1N=Nc1ccccc1F | · | 3.1 | 11.7 | -4.9 | 43.5*
CCN(c1ccccc1)S(=O)(=O)c1ccc(OC)c(NC(=O)Cc2ccc(F)cc2)c1 | -0.1 | 0.2 | 6.8 | -0.1 | -0.1
COCC(=O)N1CCCCN2[C@H](C1)[C@@H](c1ccc(C#Cc3ccccc3)cc1)[C@@H]2CO | -0.5 | -1.4 | 27.9* | 4.2 | -0.2
C[C@@H]1CCCCO[C@@H](CN(C)S(=O)(=O)c2ccc(F)cc2)[C@H](C)CN([C@H](C)CO)C(=O)c2cc(NC(=O)Nc3ccc(F)cc3)ccc2O1 | 0.6 | · | -4.7 | 1.4 | 0.0
CC(C)(C)OC(=O)N[C@H]1C=C[C@@H](CC(=O)OCC(F)(F)F)C1 | -0.1 | 10.8 | 35.7* | 1.7 | 0.3
C[C@H](CO)N1C[C@H](C)[C@@H](CN(C)S(=O)(=O)c2cccs2)Oc2ccc(NC(=O)Nc3ccc(F)cc3)cc2C1=O | -6.4 | 1.4 | -1.2 | -1.3 | -0.1
O=C(c1ccccc1)N1CC[C@H]2[C@H](CO)Nc3ccc(C#Cc4ccccc4F)cc3[C@H]21 | 0.8 | -3.3 | 31.6* | -2.6 | ·
CCCC#Cc1ccc2c(c1)O[C@@H](CN(C)C(=O)C1CC1)[C@H](C)CN([C@@H](C)CO)S2(=O)=O | 0.3 | -0.1 | 7.6 | 0.8 | 0.1
C[C@@H]1CN([C@H](C)CO)C(=O)Cc2cc(NS(=O)(=O)c3cccs3)ccc2O[C@H]1CN(C)S(=O)(=O)c1ccc(F)cc1 | 0.3 | -0.8 | 24.3* | 0.5 | -0.1
O=C(O)C1Cc2[nH]cnc2C(c2ccc(F)cc2)N1 (configuration not stated) | · | 2.7 | -0.9 | -2.9 | 43.1*
COc1ccc(S(=O)(=O)Nc2ccc3c(c2)C(=O)N([C@H](C)CO)C[C@@H](C)[C@H](CN(C)C(=O)Nc2ccc(C(F)(F)F)cc2)OCCCC[C@H](C)O3)cc1 | 0.0 | -3.1 | 10.2 | -4.8 | 0.9
Nc1nc(Cl)nc2c1ncn2C1OC(CO)C(O)C1O (configuration not stated) | · | -0.2 | 0.6 | 7.4 | 0.1
Cc1ccc(/C=N/NC(=O)C2COc3ccccc3O2)s1 (configuration not stated) | 0.5 | -2.9 | -3.8 | 11.0* | 0.1
CCOC(=O)CCc1c(C)nc2c(c(C)nn2-c2ccccc2)c1C | -0.1 | 0.9 | -0.1 | 0.1 | 0.0
C[C@H]1CN([C@@H](C)CO)C(=O)c2cc(NC(=O)CCCCCC(=O)Nc3ccccc3N)ccc2O[C@@H]1CN(C)C(=O)Nc1ccc2c(c1)OCO2 | 3.5 | 2.0 | 19.1 | 2.9 | 0.0
COc1ccc(CCNC(=O)c2cnc3scc(C)n3c2=O)cc1OC | 1.3 | 4.3 | 75.1* | 7.3 | -0.2
CCN1CCN(CC(=O)c2cc(Cl)ccc2Cl)CC1 | 2.1 | 2.8 | -4.8 | 0.2 | 43.2*
SMILES | E-sel inducer | ERAP1 inh | DENV2 CPE rescue | CFTR F508del cor | FGF22 binding
CCOC(=O)CSc1[nH]c2cc(OC)ccc2c1[N+](=O)[O-] | -1.1 | 1.3 | 24.2* | 0.7 | -0.2
C[C@@H]1CN([C@H](C)CO)C(=O)c2cc(NC(=O)c3ccncc3)ccc2O[C@@H](C)CCCCO[C@H]1CN(C)C(=O)Nc1ccc(F)cc1 | 0.2 | -1.8 | 26.4* | -2.7 | 0.5
COc1ccccc1NC(=O)N1C[C@@H](C)[C@H](OC)CN(C)C(=O)c2ccc(NC(=O)c3ccccn3)cc2OC[C@H]1C | · | 0.5 | 0.6 | -1.0 | -0.3
CC(=O)Nc1ccc(S(=O)(=O)N2c3ccccc3C(C)=CC2(C)C)cc1 | 0.5 | -2.0 | -0.9 | 9.5* | 42.4
O=C(NC1CCCC1)c1nc(-c2c(F)cccc2F)oc1-c1ccccc1 | 0.8 | -1.3 | 21.7* | 2.0 | -0.2
C/C=C/C(=O)OCC(=O)Nc1ccc(OC)c(OC)c1 | · | 2.3 | 14.9 | -0.5 | 43.2*
COc1ccc(/C=C/C(=O)c2ccc(C(=O)/C=C/c3ccc(OC)c(OC)c3)cc2)cc1OC | · | -3.3 | 1.4 | -6.6 | -0.3
C[C@@H]1CN([C@@H](C)CO)C(=O)c2cc(NC(=O)Nc3ccccc3)ccc2O[C@@H]1CN(C)Cc1ccc(Cl)c(Cl)c1 | 0.3 | · | · | -0.8 | ·
Cc1cc(C(=O)Nc2cccc3c2O[C@@H](CN(C)C(=O)NC(C)C)[C@@H](C)CN([C@@H](C)CO)C3=O)n(C)n1 | -0.2 | 1.8 | -5.4 | -1.9 | -0.1
CCCNC(=O)N1CC2(CCN(C)CC2)c2c([nH]c3cc(OC)ccc23)[C@@H]1CO | -0.2 | 2.0 | 0.7 | -2.3 | -0.1
C[C@@H]1CN([C@@H](C)CO)C(=O)c2cccc(NS(=O)(=O)c3cn(C)cn3)c2O[C@H]1CN(C)C(=O)Nc1ccc(C(F)(F)F)cc1 | -0.2 | 0.8 | -3.0 | -1.7 | 0.5
O=C(C[C@H]1C[C@H]2c3cc(NC(=O)C4CCOCC4)ccc3O[C@H]2[C@@H](CO)O1)NCc1ccncc1 | -0.3 | 0.8 | 2.9 | -0.9 | 0.2
CC(C)C[C@H](NC(=O)c1nc[nH]c1C(=O)N1CCN(C(=O)OC(C)(C)C)CC1)C(=O)OC(C)(C)C | -0.3 | -2.6 | -9.4 | 12.3* | 0.0
N#C[C@H]1[C@H](c2ccccc2C2=CCCCC2)[C@H](CO)N1C(=O)c1cccc(F)c1 | 0.0 | -0.7 | 1.6 | 4.9 | -0.1
C/C=C/c1ccc2c(c1)O[C@H](CN(C)C(=O)Cc1cccnc1)[C@H](C)CN([C@H](C)CO)S2(=O)=O | -0.3 | -0.1 | -3.7 | 1.5 | 0.8
O=C(CCCCCN1C(=O)c2cccc3cccc(c23)C1=O)NCCCO | -0.3 | -0.8 | -2.6 | 0.5 | 0.0
C[C@@H]1CN([C@@H](C)CO)C(=O)Cc2cc(NC(=O)Nc3ccc(F)cc3)ccc2O[C@H]1CN(C)Cc1ccc(C(=O)O)cc1 | 54.6* | 6.5 | 6.1 | 3.4 | -0.2
C/C=C/c1ccc2c(c1)O[C@H](CN(C)C(=O)c1ccc(F)cc1)[C@H](C)CN([C@H](C)CO)S2(=O)=O | 0.1 | 0.0 | -0.2 | · | -0.2
Cc1ccc(NC(=O)c2ccccc2Cl)cc1-n1cnnn1 | · | -1.5 | 7.0 | 2.3 | 43.6*
Cc1ccc(CNCc2cc(Cl)ccc2O)cc1 | 0.1 | -7.0 | 87.6* | -0.3 | 0.1
COc1ccc(C(=O)NNC(=O)CSc2nnc(C)n2CC2CCCO2)cc1 (configuration not stated) | · | 1.6 | 1.9 | 4.1 | 43.5*
O=C(NCCCN1CCOCC1)[C@H]1N[C@H]2c3ccc(C4=CCCCC4)c(=O)n3C[C@H]2[C@@H]1CO | 0.5 | 1.4 | -1.1 | 1.2 | ·
COc1ccc(CC(=O)Nc2nccs2)cc1S(=O)(=O)N1CCOCC1 | -0.7 | 0.9 | 1.3 | 17.0* | 0.3
